Test results published in ChEMBL document CHEMBL3621194, “Synthesis of Triazole-Linked Analogues of c-di-GMP and Their Interactions with Diguanylate Cyclase” (J Med Chem, 2015).
The source made the active and inactive calls. No cut-off for these calls is given here.

Columns and labels:
[1] = test system: Caulobacter vibrioides; experiment: Inhibition of Caulobacter crescentus PleD assessed as residual enzyme activity at 100 uM using 100 uM GTP substrate
How it was run: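 PleD residual DGC activity at 100 µM compound with 100 µM GTP substrate, measured by circular dichroism, or by reverse-phase HPLC of nucleotide content when compound CD spectra interfered.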

[2] = test system: Pseudomonas aeruginosa; experiment: Inhibition of Pseudomonas aeruginosa RocR assessed as residual enzyme activity at 100 uM using 30 uM c-di-GMP substrate
How it was run: (§1)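 RocR PDE activity measured with 30 µM c-di-GMP substrate, with or without inhibitors. For IC50, initial velocity used and residual activity fitted to log-dose vs response curve; points are mean and SD of three independent experiments. Single-point screens used 100 µM compound.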

[3] = Inhibition of Caulobacter crescentus PleD using 100 uM GTP substrate; design: species or system Caulobacter vibrioides
How it was run: (§2)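 DGC activity of PleD measured by circular dichroism with 100 µM GTP substrate; where compound CD spectra interfered, nucleotide content analysed by reverse-phase HPLC. Initial velocity used for IC50; residual activity versus inhibitor concentration fitted to log-dose vs response curve, mean and SD of three independent experiments.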

[4] = Inhibition of Pseudomonas aeruginosa RocR assessed as residual enzyme activity using 30 uM c-di-GMP substrate; how it was run: as §1
[5] = test system: Pseudomonas aeruginosa; experiment: Inhibition of Pseudomonas aeruginosa WspR assessed as residual enzyme activity at 100 uM
How it was run: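 WspR DGC activity measured by circular dichroism under the same conditions as for PleD, with 100 µM compound; read-out as residual activity.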

[6] = test system: Pseudomonas aeruginosa; experiment: Inhibition of Pseudomonas aeruginosa YfiN containing HAMP-GGDEF domain assessed as residual enzyme activity up to 250 uM
[7] = test system: Pseudomonas aeruginosa; experiment: Inhibition of biofilm formation of Pseudomonas aeruginosa PAO1 at 7.81 to 500 uM incubated for 16 hrs by crystal violet staining method; format: functional, organism-based
How it was run: (§3)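 P. aeruginosa PAO1 or E. coli MG1655 grown 14 h at 37°C in M9 with 0.4% glucose (E. coli medium also with 2.5% LB). Cultures diluted in fresh medium, compound in DMSO or DMSO alone added, then incubated 16 h at 30°C. Planktonic A600 read; wells washed with PBS, air-dried, stained with 1% crystal violet, solubilised in ethanol, A595 read.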

[8] = test system: Escherichia coli; experiment: Inhibition of biofilm formation of Escherichia coli MG1655 7.81 to 500 uM incubated for 16 hrs by crystal violet staining method; format: functional, organism-based; how it was run: as §3
[9] = test system: Pseudomonas aeruginosa; experiment: Effect on cdrA expression in Pseudomonas aeruginosa PAO1 at 200 uM by real time RT-PCR method; format: functional, organism-based
How it was run: (§4)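 P. aeruginosa PAO1 grown at 37°C in M9 minimal medium with 0.4% glucose, plus DMSO or 200 µM compound in DMSO, to A600 2.0. Total RNA extracted, DNase-treated, reverse transcribed; qPCR with 5 ng cDNA per reaction and 300 nM primers, fluorescence read in the 60°C step. Normalized to 16S rRNA; relative fold change by 2∆∆Ct method.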

[10] = test system: Pseudomonas aeruginosa; experiment: Effect on pctC expression in Pseudomonas aeruginosa PAO1 at 200 uM by real time RT-PCR method; format: functional, organism-based; how it was run: as §4
[11] = Inhibition of Caulobacter crescentus PleD; design: species or system Caulobacter vibrioides; how it was run: as §2

| Structure (SMILES) | Activity [1] | Activity [2] | also measured |
| --- | --- | --- | --- |
| Nc1nc(Cl)c2ncn(CCn3cc(Cn4cnc5c(Cl)nc(N)nc54)nn3)c2n1 | 92% | 86% | – |
| Nc1nc2c(ncn2CCn2cc(Cn3cnc4c(=O)[nH]c(N)nc43)nn2)c(=O)[nH]1 | 104% | 77% | – |
| CNc1nc(N)nc2c1ncn2CCCn1cc(Cn2cnc3c(NC)nc(N)nc32)nn1 | 96% | 70% | – |
| Nc1nc(NCc2ccccc2)c2ncn(CCCn3cc(Cn4cnc5c(NCc6ccccc6)nc(N)nc54)nn3)c2n1 | 109% | 75% | – |
| Nc1nc2c(ncn2CCCn2cc(Cn3cnc4c(=O)[nH]c(N)nc43)nn2)c(=O)[nH]1 | 12.5% | 41% | IC50 [3]: 17.5 µM; IC50 [4]: 66.3 µM; Activity [5]: 20%; inhibition [6]: inactive; inhibition [7]: inactive; inhibition [8]: inactive; Activity [9]: inactive; Activity [10]: inactive |
| Nc1nc(Cl)c2ncn(CCCn3cc(Cn4cnc5c(Cl)nc(N)nc54)nn3)c2n1 | 32% | 96% | IC50 [3]: 25.5 µM; inhibition [7]: inactive; inhibition [8]: inactive; Activity [9]: inactive; Activity [10]: inactive |
| Nc1ncnc2c1ncn2CCCn1cc(Cn2cnc3c(N)ncnc32)nn1 | 106% | 64% | – |
| Nc1nc(Cl)c2ncn(CCCCn3cc(Cn4cnc5c(Cl)nc(N)nc54)nn3)c2n1 | 98% | 128% | – |
| Nc1ncnc2c1ncn2[C@@H]1O[C@H](COCc2cn(C[C@H]3O[C@@H](n4cnc5c(N)ncnc54)[C@H](O)[C@@H]3O)nn2)[C@@H](O)[C@H]1O | 105% | 113% | – |
| Nc1nc2c(ncn2[C@@H]2O[C@@H]3COP(=O)(O)O[C@H]4[C@@H](O)[C@H](n5cnc6c(=O)[nH]c(N)nc65)O[C@@H]4COP(=O)(O)O[C@H]3[C@H]2O)c(=O)[nH]1 | – | – | IC50 [11]: 5 µM |
| Nc1nc2c(ncn2CCCCn2cc(Cn3cnc4c(=O)[nH]c(N)nc43)nn2)c(=O)[nH]1 | 87% | 92% | – |
| Clc1ncnc2c1ncn2CCCn1cc(Cn2cnc3c(Cl)ncnc32)nn1 | 97% | 93% | – |

More lines, main results first:

| Activity [1] | Activity [2] | Structure (SMILES) | also measured |
| --- | --- | --- | --- |
| 63% | 88% | Nc1nc2c(ncn2[C@@H]2O[C@H](COCc3cn(C[C@H]4O[C@@H](n5cnc6c(=O)[nH]c(N)nc65)[C@H](O)[C@@H]4O)nn3)[C@@H](O)[C@H]2O)c(=O)[nH]1 | – |
| 89% | 77% | Nc1nc2c(ncn2Cc2cn(C[C@H]3O[C@@H](n4cnc5c(=O)[nH]c(N)nc54)[C@H](O)[C@@H]3O)nn2)c(=O)[nH]1 | – |
| 82% | 163% | Nc1nc2c(ncn2CCCn2cc(COC[C@H]3O[C@@H](n4cnc5c(=O)[nH]c(N)nc54)[C@H](O)[C@@H]3O)nn2)c(=O)[nH]1 | – |
| 97% | 79% | Nc1nc2c(ncn2[C@@H]2O[C@H](Cn3cc(COC[C@H]4O[C@@H](n5cnc6c(N)ncnc65)[C@H](O)[C@@H]4O)nn3)[C@@H](O)[C@H]2O)c(=O)[nH]1 | – |
